{"data": "Measurements pooled from the literature", "effect on": "cell growth or viability", "note": "Each line is one published result; the experiments were not run side by side."}
{"SMILES": "O=c1[nH]c2sc(-c3ccc(Cl)cc3)cc2c(=O)n1O", "cell line": "HFF", "assay": "MTS", "setting": "7 days", "CC50": "> 50 µM"}
{"SMILES": "Cc1ccc(S(=O)(=O)c2nc(S(=O)(=O)NCc3ccccc3)sc2Cl)cc1", "cell line": "HFF", "assay": "ATP luminescence", "CC50": "106 µM"}
{"SMILES": "Nc1nc(O)c2ncn(COC(CO)CO)c2n1", "cell line": "HFF", "assay": "ATP luminescence", "CC50": "> 150 µM"}
{"SMILES": "C[C@H]1[C@@H](O)O[C@@H]2O[C@@]3(C)CC[C@H]4[C@H](C)CC[C@@H]1[C@@]24OO3", "cell line": "J774", "assay": "ATP luminescence", "setting": "72 h", "CC50": "51.3 µM"}
{"SMILES": "N#Cc1nc(-c2ccccc2)oc1N1CCCC1CO (stereo not shown)", "cell line": "HFF", "assay": "ATP luminescence", "CC50": "> 150 µM"}
{"SMILES": "CNC(=O)CN1C(=O)Cc2c([nH]c3ccc(Br)cc23)-c2ccc(Cl)cc21", "cell line": "J774", "assay": "WST-1", "setting": "24 h", "CC50": "≤ 100 µM"}
{"SMILES": "Cc1ccc(-c2nc(C#N)c(N(C)S(=O)(=O)c3ccc(C)cc3)o2)cc1", "cell line": "HFF", "assay": "ATP luminescence", "CC50": "83.8 µM"}
{"SMILES": "O=C(CN1C(=O)Cc2c([nH]c3ccc(Br)cc23)-c2ccc(Cl)cc21)NCCN1CCNCC1", "cell line": "J774", "assay": "WST-1", "setting": "24 h", "CC50": "≥ 100 µM"}
{"SMILES": "O=c1[nH]c2sc3c(c2c(=O)n1O)CCN(Cc1ccccc1)C3", "cell line": "HFF", "assay": "MTS", "setting": "7 days", "CC50": "> 50 µM"}
{"SMILES": "CCN(CC)CCNC(=O)CN1C(=O)Cc2c([nH]c3ccc(Br)cc23)-c2ccc(Cl)cc21", "cell line": "J774", "assay": "WST-1", "setting": "24 h", "CC50": "≤ 10 µM"}
{"SMILES": "O=C1c2ccccc2C(c2ccccc2F)C(=O)N1O (stereo not shown)", "cell line": "HFF", "assay": "MTS", "setting": "7 days", "CC50": "26 µM"}
{"SMILES": "NCCCCNC(=O)CN1C(=O)Cc2c([nH]c3ccc(Br)cc23)-c2ccc(Cl)cc21", "cell line": "J774", "assay": "WST-1", "setting": "24 h", "CC50": "≥ 100 µM"}
{"SMILES": "Nc1nc2c(ncn2COCCO)c(=O)[nH]1", "cell line": "HFF", "assay": "ATP luminescence", "setting": "14 days", "CC50": "> 150 µM"}
